GSTO1 inh: counter-screen for RBBP9 inhibitors: inhibitors of human GSTO1; P78417; recombinant GSTO1, activity-based probe fluorescence polarization; inhibition, % at 5.96 µM; 300,000 compounds, 1.1% hits; AID 1974;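 active means inhibition above the campaign mean inhibition plus 3 SD, cut at about 35% in these data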;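 further: 0% = GSTO1-1 with DMSO and 100% = wells lacking GSTO1-1 enzyme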
RBBP9 inh: human RBBP9 hydrolase inhibition. O75884. 220,000 compounds, 0.2% hits. recombinant RBBP9, FP-Rh probe fluorescence polarization. inhibition, % at 7.94 µM;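 active means inhibition above the campaign mean of all tested compounds plus 3 SD, cut at about 14% in these data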;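 further: plate controls were DMSO wells with RBBP9 for no effect and wells lacking RBBP9 protein for full effect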
Target sequence (O75884 whole entry, looked up): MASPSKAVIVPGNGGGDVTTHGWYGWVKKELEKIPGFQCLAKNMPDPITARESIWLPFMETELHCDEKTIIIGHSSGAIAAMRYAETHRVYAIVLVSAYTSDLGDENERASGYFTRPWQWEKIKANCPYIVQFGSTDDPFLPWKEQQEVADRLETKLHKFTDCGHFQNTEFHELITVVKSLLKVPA
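Test system: recombinant human RBBP9; Timing: 30 min then 45 min, 25 °C; Detection: fluorescence polarization; Control set: RBBP9 with DMSO as uninhibited control, no-protein wells as full inhibition; Compound dosing: one concentration, 7.94 µM nominal, 0.794% DMSO; Probe or stimulus: FP-Rh activity-based probe, 375 nM before mixing.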
PRMT1 inh: inhibitors of human PRMT1; recombinant PRMT1, activity-based probe fluorescence polarization; 370,000 compounds, 1.3% hits; inhibition, % at 2.79 µM; AID 652257;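 active means inhibition above about 21% made by adding two undisclosed values, limit read from the data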
PAD4 inh: blocks human protein arginine deiminase 4. 330,000 compounds, 0.41% hits. recombinant PAD4, RCA probe fluorescence polarization. inhibition, % at 6.36 µM;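 active means percent inhibition above a cutoff equal to the mean of all tested compounds plus 3 SD, cut at about 15% in these data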;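 further: 0% = PAD4 with RCA probe and DMSO and 100% = probe without PAD4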
SIAE inh: human SIAE inhibition, primary screen; Q9HAT2; SIAE FP-Rh probe binding, fluorescence polarization; inhibition, % at 9.66 µM; 370,000 compounds, 0.69% hits; AID 1053197;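 active means inhibition above a cutoff: mean of compounds within the control limits plus 3 SD of those, cut at about 17% in these data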;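 further: 0% = plate median of compound wells and 100% = probe without SIAE protein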
Target sequence (Q9HAT2 whole entry, looked up): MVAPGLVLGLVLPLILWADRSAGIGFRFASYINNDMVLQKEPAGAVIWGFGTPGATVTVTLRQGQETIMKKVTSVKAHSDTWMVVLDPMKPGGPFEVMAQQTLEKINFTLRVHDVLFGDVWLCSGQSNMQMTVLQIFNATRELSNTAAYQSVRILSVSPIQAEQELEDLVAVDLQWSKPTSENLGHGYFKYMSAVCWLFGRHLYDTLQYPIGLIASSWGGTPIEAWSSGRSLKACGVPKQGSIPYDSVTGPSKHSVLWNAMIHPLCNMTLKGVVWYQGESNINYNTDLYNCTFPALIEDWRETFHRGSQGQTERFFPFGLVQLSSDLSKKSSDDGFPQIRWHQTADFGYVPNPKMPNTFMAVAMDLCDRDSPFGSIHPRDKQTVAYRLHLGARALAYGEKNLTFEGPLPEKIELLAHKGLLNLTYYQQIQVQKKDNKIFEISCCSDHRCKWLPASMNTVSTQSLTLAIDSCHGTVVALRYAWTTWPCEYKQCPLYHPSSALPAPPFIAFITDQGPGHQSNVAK
SIAE confirm: confirmation of human SIAE inhibitors; SIAE FP-Rh activity-based probe, fluorescence polarization; 2,300 compounds, 13% hits; shares compounds with SIAE inh; inhibition, % at 9.66 µM;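 active means mean inhibition of the replicates above the hit cutoff set in the primary screen, cut at about 17% in these data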;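 further: 0% = SIAE with DMSO and probe and 100% = probe without SIAE; inhibitors lower polarization as more probe stays unbound to SIAE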
* marks the source's active call; other numbers are inactive results; nt = no result shown. Shown are actives, neighbours in structure and some others; about 2.7% of the full set was active somewhere.

SMILES | GSTO1 inh | RBBP9 inh | PRMT1 inh | PAD4 inh | SIAE inh | SIAE confirm
Cc1nc(CNS(=O)(=O)c2cccc(F)c2)cs1 | 6 | -10 | 0 | 0 | -1 | nt
COc1ccc(Oc2cn[nH]c2-c2ccc(O)cc2O)cc1 | 1 | -8 | -6 | -3 | 19* | 0
COc1cc(S(=O)(=O)n2cnc(C)c2)ccc1Cl | 4 | -5 | -4 | 2 | 2 | nt
O=C1NN(c2cccc(Br)c2)C(=O)/C1=C\c1ccc(O)cc1 | 20 | nt | 20 | 0 | 19* | 4
CCOC(=O)c1nc(Nc2ccc(Nc3ccccc3)cc2)c2ccccc2n1 | nt | 2 | 5 | nt | 22* | 3
CCN(CC)C(=O)c1[nH]cnc1C(=O)Nc1ccc(OC)cc1 | -3 | nt | 0 | -7 | 7 | nt
CC1CCN(C2=C(NS(=O)(=O)c3ccc(Br)cc3)C(=O)c3ccccc3C2=O)CC1 | 32 | nt | 2 | -9 | 8 | nt
O=C(N/N=C1/CC2CCC1C2)c1cc2ccccc2cc1O (stereo not drawn) | -8 | nt | 0 | -4 | 19* | -8
COc1cc(/C=N\Nc2nc(-c3ccc(C)cc3)c(NC(C)=O)s2)ccc1O | 12 | 9 | -1 | 7 | 22* | 33*
Cc1cccc(C)c1N=C1SC(CC(=O)Nc2c(C)cccc2C)C(=O)N1CCc1ccccn1 (stereo not drawn) | 6 | -6 | 3 | -2 | -2 | nt
Cn1nnnc1SCC(=O)Nc1ccc(C(=O)N2CCN(Cc3ccccc3F)CC2)cc1 | nt | nt | -1 | 0 | 18* | 5
CCOC(=O)CC[C@@H]1CC[C@]2(CCCN(C(=O)c3cccnc3)C2)O1 | nt | nt | 0 | nt | 0 | nt
CNC(=S)Nc1cccc(C(C)=O)c1 | 11 | -8 | -1 | 7 | 17* | 2
CN1CCN(C(=S)NC(=O)c2ccc(Br)cc2)CC1 | 3 | -8 | -2 | 1 | 10 | nt
CCN(CC)S(=O)(=O)c1cc(Br)ccc1OC | 6 | -1 | 0 | -11 | 18* | 1
COCCNC(=O)c1cccc(OC2CCN(Cc3cccc(C(C)=O)c3)CC2)c1 | 0 | nt | -2 | -1 | 26* | 2
COc1cc(NC(=O)c2cc3ccccc3cc2O)c(OC)cc1Cl | -5 | 4 | 2 | -4 | 18* | 6
COc1ccccc1OCC(O)Cn1c(Br)nc2c1c(=O)[nH]c(=O)n2C (stereo not drawn) | -3 | -4 | -3 | 4 | -3 | nt
O=C(COc1ccc2c(c1)CCC2)N1CCN(c2cccc(C(F)(F)F)c2)CC1 | -1 | 10 | -4 | -2 | -4 | nt
COc1ccc(N(C)S(=O)(=O)c2cccc(C(=O)N3CCN(c4ccccc4)CC3)c2)cc1 | nt | nt | -1 | nt | 5 | nt
COc1ccc(N2C(=O)C(Cl)=C(N3CCOCC3)C2=O)cc1 | -2 | nt | 13 | 4 | 5 | nt
COc1ccccc1C1CC(=O)NC(C)=C1C(=O)OCC(C)C (stereo not drawn) | -3 | -8 | -3 | -2 | -1 | nt
CC(=O)c1ccc(NC(=S)Nc2ccc3[nH]c(=O)[nH]c3c2)cc1 | -2 | -3 | 11 | -1 | 8 | nt
O=C1C(Cl)=C(N2CCCCC2)C(=O)N1Cc1ccccc1 | -2 | -12 | -4 | -5 | 18* | 1
O=C(O)c1ccc(-c2cccc(Cl)c2)o1 | 5 | -9 | -1 | 4 | 18* | 7
SMILES | GSTO1 inh | RBBP9 inh | PRMT1 inh | PAD4 inh | SIAE inh | SIAE confirm
N#CCC(=O)Nc1ccc(C(=O)OCC(=O)NCc2ccc3c(c2)OCO3)cc1 | nt | nt | 4 | 0 | -8 | nt
C/C(=N\N=c1/sc2ccccc2n1C)c1ccc(N2CCOCC2)cc1 | 3 | -3 | -2 | -5 | 19* | 6
Cc1noc(C)c1COC(=O)c1csc2c1CCC(C)C2 (stereo not drawn) | nt | nt | -5 | -2 | 20* | 0
O=C(NC(=S)NNS(=O)(=O)c1ccccc1)c1ccc([N+](=O)[O-])cc1 | 7 | -1 | 9 | -1 | 2 | nt
O=C1/C(=C\c2ccco2)SC(=S)N1C1CCCCC1 | -3 | nt | nt | -9 | nt | nt
O=C(O)c1ccc(C=Nn2c(-c3ccc(F)cc3)n[nH]c2=S)cc1 | nt | nt | 0 | nt | 7 | nt
CN(C)c1nc2c(N)ncnc2n1[C@H]1O[C@@H](CO)[C@H](O)[C@@H]1O | nt | nt | 1 | nt | 22* | 2
O=C(NCc1ccccc1)[C@H]1CCCN1C(=O)[C@H]1CCCN1C(=O)c1ccc(F)c(F)c1 | nt | nt | -3 | nt | 18* | -1
Clc1ccc(/C=N/Nc2ncnc3ccccc23)cc1Cl | -17 | -5 | -2 | 0 | 27* | -23
Oc1ccc(Br)cc1/C=N/NC(=S)NCCc1ccccc1 | -7 | nt | -1 | 1 | 18* | 10
CC(=O)NC1C(=O)N=C(SCC(=O)NC2CCCCC2)NC1=O (stereo not drawn) | 2 | -7 | 17 | 3 | 0 | nt
Cc1ccc2c(c1)=C(c1sc(N(C)c3ccc(O)cc3)nc1O)C(=O)N=2 | -4 | nt | -1 | 0 | 17* | 8
Cc1ccc(C)c(N2CCN(C(=S)Nc3ccc4nc(N5CCN(C)CC5)cc(C)c4c3)CC2)c1 | 7 | -3 | -1 | -3 | 13 | nt
CCN(CC(=O)Nc1c(F)cccc1F)C(=O)CNC(=O)COc1ccccc1 | 3 | nt | 2 | 9 | 1 | nt
COc1ccc(NC(=O)Nc2ccc3oc(C)nc3c2)cc1 | 18 | 0 | -4 | -1 | 5 | nt
CCc1ccccc1NC(=O)NCc1ccc2c(c1)OCO2 | -5 | nt | 2 | 2 | 1 | nt
CC(=O)c1cccc(N(C(=O)CNC(=O)c2ccco2)C(C(=O)NC2CCCC2)c2ccncc2)c1 (stereo not drawn) | -1 | nt | -1 | -8 | 5 | nt
O=C(O)C1CCCC2CN3CCc4c([nH]c5ccccc45)C3C(O)C21 (stereo not drawn) | 28 | nt | 8 | 2 | 19* | -3
COc1cccc(C2C3=C(CCCC3=O)Nc3[nH]n(-c4ccccc4)c(=O)c32)c1 (stereo not drawn) | 6 | -2 | -4 | -8 | 19* | 1
COc1ccc(C2CC(C)(c3ccc(OC)cc3)Nc3ccccc3N2)cc1 (stereo not drawn) | -1 | -4 | -4 | 1 | 17* | 2
O=C(O)C1Cc2ccccc2CN1C(=O)COc1ccc(Br)cc1 (stereo not drawn) | -1 | 0 | -3 | -4 | 1 | nt
Cc1ccccc1C(=O)Nc1cccc(C(=O)N/N=C/c2cc(Cl)cc([N+](=O)[O-])c2O)c1 | 8 | -5 | 2 | 2 | 28* | 2
CCOc1cc(/C=C2\N=C(C)OC2=O)cc(Cl)c1OCC(=O)OC | 4 | nt | -2 | 1 | -1 | nt
O=C1NC(=Nc2ccccc2)S/C1=C\C=C\c1ccco1 | 6 | 9 | 21 | -18 | 24* | 1
CC1(NC(=O)Nc2cccc3ccccc23)CCS(=O)(=O)C1 (stereo not drawn) | 0 | nt | 4 | -8 | 22* | 1
CC(=O)OCC(=O)Nc1ccc(Br)c(C)c1 | 4 | -7 | -3 | -5 | -3 | nt
Cc1ccc2c(c1)cc(CN(Cc1ccc3c(c1)OCO3)C(=O)c1ccccc1)c1nnnn12 | 2 | -6 | -2 | 6 | 2 | nt
O=C(O)c1cccc(N/N=C/C2=C(Cl)c3cc(Cl)ccc3SC2)c1 | nt | 3 | 15 | nt | 21* | 31*
